Source: article PMC9271465 (ESMO Open, 2022)

Tests used:
wild-type EGFR = wild-type EGFR (Homo sapiens, UniProt P00533); test: kinase inhibition, wild-type EGFR; format: biochemical; settings: read-out: IC50 against wild-type EGFR; kinase level; unpublished data
[1] = preclinical tolerability in animals; format: in vivo; settings: preclinical studies; unpublished data
[2] = phase I dose-escalation: plasma pharmacokinetics; format: in vivo, patients; settings: for Cmax,ss / t1/2 / AUC0-24 h / Cmax: mean (%CV); for Tmax,ss / Tmax: median (range)
In short: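 Oral tablet, fasted, qd or b.i.d. (25–300 mg). Plasma sampled in cycle 0 after a single dose at pre-dose and 0.5–144 h. Under continuous dosing, sampled pre-dose on cycle 1 days 8 and 15, and on day 21 pre-dose to 24 h (b.i.d. to 12 h). Plasma stored at −80 °C. Noncompartmental analysis; arithmetic mean (%CV), Tmax median (range).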

EGFR T790M-mutated NSCLC = test: phase I dose-escalation: efficacy; format: in vivo, patients; settings: FAS
In short: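 Adults with T790M+ NSCLC (ARMS-confirmed) progressing on prior EGFR-TKIs; 3+3 escalation. Oral tablet, empty stomach: single dose day 1, then after 7 days continuous dosing in 21-day cycles (25–300 mg/day) until progression. CT/MRI brain, CT neck/chest/abdomen, bone scan every eight cycles; assessed at baseline, cycles 2, 4, 6, then every 2 cycles. RECIST v1.1 best overall response; disease control confirmed by imaging every 6 weeks.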

[3] = multiple doses 21 days, 25 mg qd, n = 1
[4] = multiple doses 21 days, 50 mg qd, n = 3
[5] = multiple doses 21 days, 100 mg b.i.d., n = 3
[6] = multiple doses 21 days, 100 mg qd, n = 3
[7] = multiple doses 21 days, 200 mg qd, n = 3
[8] = multiple doses 21 days, 300 mg qd, n = 1
[9] = steady state after 21 days of multiple doses

Chain of wild-type EGFR (P00533 25-1210): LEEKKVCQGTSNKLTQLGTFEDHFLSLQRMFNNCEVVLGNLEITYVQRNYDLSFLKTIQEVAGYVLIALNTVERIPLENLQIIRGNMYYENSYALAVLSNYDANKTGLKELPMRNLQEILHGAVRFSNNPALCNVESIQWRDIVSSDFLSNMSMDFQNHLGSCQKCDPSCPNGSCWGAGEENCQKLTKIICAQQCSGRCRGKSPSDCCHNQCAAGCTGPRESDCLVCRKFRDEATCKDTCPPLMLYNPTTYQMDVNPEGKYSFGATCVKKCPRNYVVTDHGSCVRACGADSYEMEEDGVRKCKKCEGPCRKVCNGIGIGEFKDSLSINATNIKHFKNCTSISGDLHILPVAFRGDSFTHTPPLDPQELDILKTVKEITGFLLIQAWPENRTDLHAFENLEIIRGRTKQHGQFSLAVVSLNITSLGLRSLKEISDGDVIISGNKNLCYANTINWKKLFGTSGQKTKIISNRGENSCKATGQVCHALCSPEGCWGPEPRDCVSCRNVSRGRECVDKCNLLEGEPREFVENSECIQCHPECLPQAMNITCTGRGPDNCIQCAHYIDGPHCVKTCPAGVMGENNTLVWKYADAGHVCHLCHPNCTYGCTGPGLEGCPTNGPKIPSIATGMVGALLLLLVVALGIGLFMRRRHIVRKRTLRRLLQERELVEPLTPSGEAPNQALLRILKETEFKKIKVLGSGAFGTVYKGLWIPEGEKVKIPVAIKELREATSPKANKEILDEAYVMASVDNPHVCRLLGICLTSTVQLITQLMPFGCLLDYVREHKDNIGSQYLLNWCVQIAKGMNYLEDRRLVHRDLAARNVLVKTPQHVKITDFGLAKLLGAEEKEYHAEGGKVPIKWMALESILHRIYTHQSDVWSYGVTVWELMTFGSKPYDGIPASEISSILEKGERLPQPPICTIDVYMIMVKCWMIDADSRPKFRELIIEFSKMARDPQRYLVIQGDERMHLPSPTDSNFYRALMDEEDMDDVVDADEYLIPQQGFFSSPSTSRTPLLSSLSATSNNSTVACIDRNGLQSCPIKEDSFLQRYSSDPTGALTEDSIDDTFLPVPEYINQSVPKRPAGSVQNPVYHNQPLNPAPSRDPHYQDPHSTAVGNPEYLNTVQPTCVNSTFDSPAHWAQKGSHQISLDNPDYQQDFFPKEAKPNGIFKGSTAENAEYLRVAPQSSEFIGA

## C=CC(=O)Nc1cc(Nc2ncc(Cl)c(Nc3ccccc3C(=O)C(=O)N(C)C)n2)c(OC)cc1N1CCN(C)CC1 [BPI-15086]
wild-type EGFR
  IC50: 503 nM
[1]
  tolerability in animals: well tolerated
[2]; 25 to 300 mg, single dose and multiple doses
  dose dependence of Cmax and AUC0-t: increased in a dose-dependent manner
[2]; [3]
  Cmax,ss: 24.6 (NA) ng/ml
  Tmax,ss: 2.88 (2.88-2.88) h
[2]; [4]
  Cmax,ss: 48.5 (64.3) ng/ml
  Tmax,ss: 2.08 (2.02-4.00) h
[2]; multiple doses 21 days, 50 mg qd
  t1/2: 8.94 (NA) h
[2]; [5]
  Cmax,ss: 240 (37.9) ng/ml
  Tmax,ss: 2.98 (2.03-3.00) h
[2]; multiple doses 21 days, 100 mg b.i.d.
  t1/2: 4.78 (NA) h
[2]; [6]
  Cmax,ss: 84.6 (65.6) ng/ml
  Tmax,ss: 3.00 (2.00-3.95) h
[2]; [7]
  Cmax,ss: 209 (71.1) ng/ml
  Tmax,ss: 2.02 (1.98-3.00) h
[2]; multiple doses 21 days, 200 mg qd
  t1/2: 9.09 (1.51) h
[2]; [8]
  Cmax,ss: 924 (NA) ng/ml
  Tmax,ss: 2.02 (2.02-2.02) h
[2]; multiple doses 21 days, 300 mg qd
  t1/2: 9.84 (NA) h
[2]; single dose, 25 mg qd, n = 1
  AUC0-24 h: 285 (NA) h × ng/ml
  Cmax: 31.6 (NA) ng/ml
  t1/2: 12.2 (NA) h
  Tmax: 1.97 (1.97-1.97) h
[2]; single dose, 50 mg qd, n = 3
  AUC0-24 h: 324 (47.7) h × ng/ml
  Cmax: 31.3 (40.1) ng/ml
  t1/2: 13.4 (35.2) h
  Tmax: 2.93 (2.02-4.05) h
[2]; single dose, 100 mg qd, n = 3
  AUC0-24 h: 580 (37.3) h × ng/ml
  Cmax: 46.1 (34.7) ng/ml
  t1/2: 11.3 (23.3) h
  Tmax: 3.00 (2.03-4.00) h
[2]; single dose, 200 mg qd, n = 7
  AUC0-24 h: 2630 (91.2) h × ng/ml
  Cmax: 273 (97.8) ng/ml
  t1/2: 9.91 (15.5) h
  Tmax: 4.02 (2.02-5.13) h
[2]; single dose, 300 mg qd, n = 3
  AUC0-24 h: 3860 (41.3) h × ng/ml
  Cmax: 354 (29.5) ng/ml
  t1/2: 14.1 (58.6) h
  Tmax: 4.00 (3.98-5.00) h
[2]; single dose, 25-300 mg
  mean apparent terminal elimination half-life (t1/2), range across doses: 9.91 to 14.1 h
[2]; single dose, lowest to highest doses 25-300 mg
  Median Tmax, range across doses: 1.97 to 4.02 h
[2]; steady state
  mean Vz/F, range across doses: 556 to 3830 L
  mean apparent oral clearance (CLss/F), range across doses: 49.3 to 166 L/h
  mean t1/2, range across doses: 4.78 to 9.84 h
[2]; [9]
  Cmax,ss, range across doses: 24.6 to 924 ng/mL
  Tmax,ss, range across doses: 2.02 to 3.00 h
EGFR T790M-mutated NSCLC; 25 mg/day (n = 1)
  Best overall response: Complete response: 0 n (%)
  Best overall response: Not evaluable: 0 n (%)
  Best overall response: Partial response: 0 n (%)
  Best overall response: Progressive disease: 1 (100.0) n (%)
  Best overall response: Stable disease: 0 n (%)
  PFS, median (95% CI): 1.5 (NE-NE) months
EGFR T790M-mutated NSCLC; 50 mg/day (n = 3)
  Best overall response: Complete response: 0 n (%)
  Best overall response: Not evaluable: 0 n (%)
  Best overall response: Partial response: 0 n (%)
  Best overall response: Progressive disease: 1 (33.3) n (%)
  Best overall response: Stable disease: 2 (66.7) n (%)
  OS, median (95% CI): 15.0 (8.4-15.0) months
  PFS, median (95% CI): 4.3 (1.6-5.8) months
EGFR T790M-mutated NSCLC; 100 mg/day (n = 3)
  Best overall response: Complete response: 0 n (%)
  Best overall response: Not evaluable: 0 n (%)
  Best overall response: Partial response: 1 (33.3) n (%)
  Best overall response: Progressive disease: 2 (66.7) n (%)
  Best overall response: Stable disease: 0 n (%)
  DOR, median (95% CI): 9.7 (NE-NE) months
  OS, median (95% CI): 16.1 (NE-NE) months
  PFS, median (95% CI): 1.6 (1.5-12.6) months
EGFR T790M-mutated NSCLC; 200 mg/day (n = 7)
  Best overall response: Complete response: 0 n (%)
  Best overall response: Not evaluable: 1 (14.3) n (%)
  Best overall response: Partial response: 2 (28.6) n (%)
  Best overall response: Progressive disease: 3 (42.9) n (%)
  Best overall response: Stable disease: 1 (14.3) n (%)
  DOR, median (95% CI): 6.7 (3.7-9.8) months
  PFS, median (95% CI): 3.0 (1.6-11.3) months
EGFR T790M-mutated NSCLC; 300 mg/day (n = 3)
  Best overall response: Complete response: 0 n (%)
  Best overall response: Not evaluable: 1 (33.3) n (%)
  Best overall response: Partial response: 0 n (%)
  Best overall response: Progressive disease: 0 n (%)
  Best overall response: Stable disease: 2 (66.7) n (%)
  OS, median (95% CI): 9.2 (NE-NE) months
EGFR T790M-mutated NSCLC; 25-mg/day
  PD, patients: 100%
EGFR T790M-mutated NSCLC; 25-mg/day, 50-mg/day, and 300-mg/day groups
  PR, patients: none of the patients
EGFR T790M-mutated NSCLC; 50-mg/day
  PD, patients: 33.3%
EGFR T790M-mutated NSCLC; 50-mg/day, 2/3 patients
  DCR: 66.7%
EGFR T790M-mutated NSCLC; 100-mg/day
  PD, patients: 66.7%
  PR, patients: 33.3%
EGFR T790M-mutated NSCLC; 100-mg/day, 1/3 patients
  DCR: 33.3%
EGFR T790M-mutated NSCLC; 200-mg/day
  PD, patients: 42.9%
  PR, patients: 28.6%
EGFR T790M-mutated NSCLC; 200-mg/day, 3/7 patients
  DCR: 42.9%
EGFR T790M-mutated NSCLC; 300-mg/day, 2/3 patients
  DCR: 66.7%
EGFR T790M-mutated NSCLC; All (n = 17)
  Best overall response: Complete response: 0 n (%)
  Best overall response: Not evaluable: 2 (11.8) n (%)
  Best overall response: Partial response: 3 (17.6) n (%)
  Best overall response: Progressive disease: 7 (41.2) n (%)
  Best overall response: Stable disease: 5 (29.4) n (%)
  DOR, median (95% CI): 9.7 (3.7-9.8) months
  OS, median (95% CI): 15.0 (8.4-16.1) months
  PFS, median (95% CI): 1.6 (1.6-5.3) months
EGFR T790M-mutated NSCLC; all 17 patients
  CR, patients: No patients showed CR
  DCR: 47.1%
  ORR: 17.6%
  PD, patients: 41.2%
  confirmed PR, patients: 17.6%
  could not be assessed for response, patients: 11.8%
EGFR T790M-mutated NSCLC; one patient of the 25-mg/day dose group
  response: no response was observed
EGFR T790M-mutated NSCLC; three patients in the 300-mg/day group
  PD, patients: None
